Measured values taken from ChEMBL document CHEMBL1140948, “Malaria-infected mice are cured by a single oral dose of new dimeric trioxane sulfones which are also selectively and powerfully cytotoxic to cancer cells” (J Med Chem, 2009).

Columns and labels:
[1] = Partition coefficient, log P of the compound; format: physicochemical; conditions: octanol/water
Plasmodium berghei [2] = experiment: Antiplasmodial activity as reduced parasitaemia in Plasmodium berghei ANKA infected BALB/c mice (Mus musculus) at 30 mg/kg peroral dose; format: functional; parameters: scale not given: the % may be the effect or the level left; conditions: route oral
Plasmodium berghei [3] = experiment: Antiplasmodial activity as survival in Plasmodium berghei ANKA infected BALB/c mice (Mus musculus) at 30 mg/kg peroral dose; format: functional; conditions: route oral
Mus musculus [4] = experiment: Toxicity in Plasmodium berghei ANKA infected BALB/c mice (Mus musculus) assessed as induction of adverse effects at 144 mg/kg, perorally administered as single dose; format: organism-based; parameters: dose 144 mg/kg, route oral; conditions: in vivo, po
Summary of the method: (§1)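 Male 5-week-old mice of about 22 g, infected i.p. on day 0 with 2 × 10^7 P. berghei ANKA-parasitized erythrocytes. At 24 h they received one oral dose in 7:3 Tween 80:ethanol diluted with water, 5 mice per group. Animals were watched to day 30 for overt toxicity and behavioral change.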

HL-60 = experiment: Cytotoxicity against human HL60 cells after 72 hrs by MTS assay; format: functional, cell-based; conditions: HL-60, 72 h
Summary of the method: (§2)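 Exposed to a range of compound concentrations for 72 hr. Viability by MTS/PMS, absorbance at 490 nm. IC50 from logistic dose-response fits, mean of at least three experiments ± SEM.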

[5] = Cytotoxicity against human Hs888Lu cells after 72 hrs by SRB assay; format: cell-based
Summary of the method: (§3)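 Non-cancerous immortalized fibroblasts grown in DMEM with 10% FBS and 1% pen/strep at 37 °C, 5% CO2, allowed ≥5 h to attach. Dosed over a concentration range for 72 hr. IC50 by logistic curve fitting, at least three experiments ± SEM.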

Mus musculus [6] = experiment: Toxicity in Plasmodium berghei ANKA infected perorally dosed BALB/c mice (Mus musculus) assessed as induction of behavioral changes administered as single dose; format: organism-based; conditions: in vivo, po; summary of the method: as §1
HeLa = experiment: Cytotoxicity against human HeLa cells after 72 hrs by SRB assay; format: functional, cell-based
Summary of the method: (§4)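 Then 72 hr with a range of compound concentrations. Fixed overnight at 4 °C in 10% TCA, stained 30 min with 0.057% w/v sulforhodamine B in 1% acetic acid, dye solubilised in 10 mM Tris base, read at 510 nm.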

MEF = experiment: Cytotoxicity against mouse wild type MEF cells after 72 hrs by SRB assay; format: cell-based
Summary of the method: as §3, with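 “hr. Biomass by SRB: TCA fixation overnight at 4 °C, 0.057% SRB stain for 30 min, Tris solubilisation, A510.” for “hr.”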

UACC-62 = experiment: Cytotoxicity against human UACC62 cells after 72 hrs by SRB assay; format: functional, cell-based; conditions: UACC-62, 72 h; summary of the method: as §4
SK-MEL-5 = experiment: Cytotoxicity against human SK-MEL-5 cells after 72 hrs by SRB assay; format: functional, cell-based; conditions: SK-MEL-5, 72 h; summary of the method: as §4
U-937 = experiment: Cytotoxicity against human U937 cells after 72 hrs by MTS assay; format: functional, cell-based; conditions: U-937, 72 h; summary of the method: as §2
Plasmodium berghei [7] = experiment: Antiplasmodial activity as survival in Plasmodium berghei ANKA infected BALB/c mice (Mus musculus) after single 13 mg/kg peroral dose; format: functional; conditions: route oral

With `C[C@H]1[C@@H](CC(C[C@H]2O[C@@H]3C[C@]4(C)CC[C@H]5[C@H](C)CC[C@@H]([C@H]2C)[C@@]35OO4)CS(=O)(=O)Cc2ccc(F)cc2)O[C@@H]2C[C@]3(C)CC[C@H]4[C@H](C)CC[C@@H]1[C@@]24OO3` the logP ([1]; read-out: logP) was 7.8.

`CC(C)(N)CNC(=O)C[C@H]1CC[C@]2(CC1)OO[C@]1(O2)C2CC3CC(C2)CC1C3` [OZ277] showed an Activity (Plasmodium berghei [2]) of 99.95% and a Survival (Plasmodium berghei [3]) of 10.7 days.

`C[C@H]1[C@@H](CC(C[C@H]2O[C@@H]3C[C@]4(C)CC[C@H]5[C@H](C)CC[C@@H]([C@H]2C)[C@@]35OO4)CS(=O)(=O)CCCCCCO)O[C@@H]2C[C@]3(C)CC[C@H]4[C@H](C)CC[C@@H]1[C@@]24OO3` showed a logP [1] of 9.5.

`CCN(CC)C(=O)OCc1ccc(S(=O)(=O)CC(C[C@H]2O[C@@H]3C[C@]4(C)CC[C@H]5[C@H](C)CC[C@@H]([C@H]2C)[C@@]35OO4)C[C@H]2O[C@@H]3C[C@]4(C)CC[C@H]5[C@H](C)CC[C@@H]([C@H]2C)[C@@]35OO4)cc1` showed a logP ([1]; read-out: logP) of 8.3.

For `C[C@H]1[C@@H](CC(C[C@H]2O[C@@H]3C[C@]4(C)CC[C@H]5[C@H](C)CC[C@@H]([C@H]2C)[C@@]35OO4)CS(=O)(=O)c2ccc(COC(=O)N(C)C)cc2)O[C@@H]2C[C@]3(C)CC[C@H]4[C@H](C)CC[C@@H]1[C@@]24OO3`, the Activity (Mus musculus [4]) was “Non-toxic”, the IC50 (HL-60) was 60 nM and the IC50 [5] was greater than 50 µM. For the same compound, the Activity (Mus musculus [6]) was “Non-toxic”, the logP ([1]; read-out: logP) was 7.6 and the IC50 (HeLa) was 110 nM. The IC50 (MEF) was greater than 50 µM, the IC50 (UACC-62) was 40 nM and the IC50 (SK-MEL-5) was 60 nM. The IC50 (U-937) was 280 nM.

For `CCOP(=O)(OCC)OCc1ccc(S(=O)(=O)CC(C[C@H]2O[C@@H]3C[C@]4(C)CC[C@H]5[C@H](C)CC[C@@H]([C@H]2C)[C@@]35OO4)C[C@H]2O[C@@H]3C[C@]4(C)CC[C@H]5[C@H](C)CC[C@@H]([C@H]2C)[C@@]35OO4)cc1`, the logP ([1]; read-out: logP) was 8.8.

Work on `COc1cccc2c1C(=O)c1c(O)c3c(c(O)c1C2=O)C[C@@](O)(C(=O)CO)C[C@@H]3O[C@H]1C[C@H](N)[C@H](O)[C@H](C)O1` [DOXORUBICIN] yielded an IC50 (MEF) of 3.4 µM.

In the case of `C[C@H]1[C@@H](CC(C[C@H]2O[C@@H]3C[C@]4(C)CC[C@H]5[C@H](C)CC[C@@H]([C@H]2C)[C@@]35OO4)CS(=O)(=O)c2ccc(CO)cc2)O[C@@H]2C[C@]3(C)CC[C@H]4[C@H](C)CC[C@@H]1[C@@]24OO3`, the IC50 (HL-60) is reported as 130 nM, the IC50 [5] is reported as greater than 50 µM and the logP ([1]; read-out: logP) is reported as 7. It also gave an IC50 (HeLa) of 1100 nM, an IC50 (MEF) greater than 50 µM and an IC50 (UACC-62) of 30 nM. For the same compound, the IC50 (SK-MEL-5) was 140 nM and the IC50 (U-937) was 280 nM.

For `Cl.OC(c1cc(C(F)(F)F)nc2c(C(F)(F)F)cccc12)C1CCCCN1` (configuration not stated) [MEFLOQUINE HYDROCHLORIDE], the Survival (Plasmodium berghei [7]) was 11 days.

`C[C@H]1[C@H](OC(=O)CCC(=O)[O-])O[C@@H]2O[C@@]3(C)CC[C@H]4[C@H](C)CC[C@@H]1[C@@]24OO3.[Na+]` [SODIUM ARESUNATE] gave a Survival (Plasmodium berghei [3]) of 7.6 days.
